Assay [1] is described as follows: S. cerevisiae growth inhibition in permissive medium (OD615), pilot counter-assay for S. cerevisiae lifespan shortening project, permissive growth control (AID 705;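 active = growth inhibition above 25% in both replicates, a cutoff set 3 SD above the mean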). The following applies: OD615, 24 h, at 10 µM, stronger effect = higher value. In short, it runs like this:
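assay system = Saccharomyces cerevisiae strain carrying genetically modified DeaD replicative-lifespan system | technique = absorbance (optical density) at 615 nm | buffer or medium = permissive raffinose/galactose medium | timing = cells pre-grown 4 h, then 24 h compound exposure, 30 °C humidified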

Assay [2] can be described thus: S. cerevisiae growth inhibition in restrictive medium, OD615, pilot screen, restrictive growth control, yeast lifespan reduction project (AID 706;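 active = growth inhibition above a set limit, 3 SD over mean compound inhibition, in both replicates, cut at about 43% in these data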;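 note: modified DeaD lifespan yeast strain shifted to restrictive glucose medium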). Particulars: OD615, 48 h, at 10 µM, stronger effect = higher value. In short, it runs like this: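 System: modified S. cerevisiae. Buffer or medium: CSMM-D glucose medium. Incubation: 4 h pre-growth plus 48 h compound exposure, 30 °C. Detection: absorbance (optical density) measured at 615 nm.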

Assay [3] is described as follows: doxorubicin toxicity protection in MRP-1 cells – H69AR cells, CellTiter-Glo, duplicate, MRP-1 activator project, pilot screen (AID 807;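 active = viability increase at or above a cutoff of the median across tested compounds plus 3 SD, cut at about 8.5% in these data, passing the limit was not always enough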;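 note: compound pretreatment 18-22 h then 72 h combined with doxorubicin; 0% = doxorubicin alone and 100% = vehicle without doxorubicin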). The following applies: H69AR viability with doxorubicin, CellTiter-Glo luminescence; at 10 µM; stronger effect = higher value.
Assay [4] is described as follows: viability of HCT116 without oncogenic beta-catenin – human colon tumor cells, pilot screen (AID 823;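 active = cell viability at or below a set limit in both duplicate runs, the limit being the all-compound median minus 4 SD, cut at about 23% in these data, passing the limit was not always enough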;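 note: 0% = wells killed by 20 µM Hyamine and 100% = untreated DMSO cell wells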). The following applies: HCT116 beta-catenin knockout viability, CellTiter-Glo, 60 h; at 10 µM; stronger effect = lower value.
Assay [5] can be described thus: viability of PTEN-null HCT116 cells – cell-based, HCT116 clonal line, CellTiter-Glo, pilot screen (AID 824;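 active = viability at or below 27.92% in each of two runs, the all-compound median minus 4 SD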;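 note: 0% = 20 µM Hyamine control and 100% = vehicle cell control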). Particulars: HCT116 PTEN-deleted viability, 60 h, at 10 µM, stronger effect = lower value.
Assay [6] in a line: RAM pathway blockade in budding yeast – dse1pr::URA3 reporter, 5-FOA selection, pilot screen (AID 869;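 active = inhibition over a set limit, the all-compound mean plus 3 SD, in both replicate runs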;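 note: 0% = DMSO wells with no growth and 100% = 10 µM 1-NA-PP1 with full growth; RAM network block rescues cells from 5-FOA so hits raise OD615 growth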). Particulars: S. cerevisiae dse1pr::URA3 5-FOA growth, OD615, 2 d; at 10 µM; stronger effect = higher value; strain carries analog-sensitive mutant Cbk1 kinase.
The nature of assay [7]: RAM signaling pathway blockade in yeast – S. cerevisiae, Pdr1DBD-CYC8 efflux-inhibited sensitized strain, primary screen (AID 1298).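 Note: 0% = DMSO untreated cells without growth and 100% = 10 µM 1-NA-PP1 full growth; higher means more yeast growth rescued from 5-FOA killing.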 Particulars: S. cerevisiae cbk1-as DSE1-URA3 strain, 5-FOA growth OD615, 2 d; at 50 µM; stronger effect = higher value.

Unmarked numbers belong to inactive results. Inconclusive results are not listed. The source made the active and inactive calls.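 Rule for the calls, unless noted: active = RAM network inhibition above 8.4% in each of two replicates, 3 SD over the compound average; inconclusive = above 8.4% inhibition in only one replicate; inactive = 8.4% inhibition or less in each replicate.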

For `c1ccc(-n2cnnc2SCc2cn3ccccc3n2)cc1`, the growth inhibition in assay [1] is 5.34%; in assay [2] it was 20.6%. Further, the viability increase in assay [3] was -4.4%. For the same molecule, the values for the viability in assay [4] and in assay [5] were 101% and 95.6%, respectively. The inhibition in assay [6] is 1.19%. Besides, the RAM network inhibition in assay [7] is 7.66%.
Turning to `CCOc1ccc(C(=O)Nc2cc(=O)n(C)c(=O)n2C)cc1`, the results for the growth inhibition in assay [1] and in assay [2] were -29.3% and -26.3%, respectively. Moreover, in assay [3], the viability increase was -0.98%. The viability in assay [4] was 101%; in assay [5], 97.5%. The inhibition in assay [6] was 1.9%. In assay [7], the RAM network inhibition is 0.62%.
In the case of `Cc1ccc(CCNC(=O)C2CCCN(S(=O)(=O)c3c(C)noc3/C=C/N(C)C)C2)cc1` (stereo unspecified), the growth inhibition in assay [1] is -1.76%; in assay [2], 6.26%. Moreover, the viability increase in assay [3] is -1.67%. The viability in assay [4] was 88.1%; in assay [5] it was 74.1%. Also, the inhibition in assay [6] is 1.85%. Besides, the RAM network inhibition in assay [7] was 1.68%.
Regarding `COCCN1C(=O)c2ccccc2C(C(=O)NCCN(C)C)C1c1ccc(F)cc1` (stereo unspecified), the values for the growth inhibition in assay [1] and in assay [2] were -15% and -19.9%, respectively. In addition, in assay [3], the viability increase is -1.59%. Besides, the viability was 92.1% in assay [4] and 98.4% in assay [5]. For the same molecule, the inhibition in assay [6] was 1.89%. Further, the RAM network inhibition in assay [7] is 2.13%.
As for `COc1ccccc1NC(=O)CSc1nnc(Cn2c(=O)sc3ccccc32)n1C`, the growth inhibition in assay [1] is -3.61%; in assay [2], 5.22%. Further, the viability increase in assay [3] was -4.11%. The viability was 100% in assay [4] and 87.9% in assay [5]. In assay [6], the inhibition was 2.21%. Besides, the RAM network inhibition in assay [7] is 4.37%.
Turning to `Cc1c(C(=O)NCc2ccc3c(c2)OCO3)oc2ccc(S(=O)(=O)N3CCC(C)CC3)cc12`, the growth inhibition was -11.5% in assay [1] and -16.7% in assay [2]. Further, the viability increase in assay [3] is 0.73%. The viability in assay [4] was 74.7%; in assay [5] it was 73%. Further, the inhibition in assay [6] was 2.39%. Also, the RAM network inhibition in assay [7] is 11.2%.
With `CCOC(=O)c1[nH]c(C)c(C(=O)N(CC)CC)c1C`, the growth inhibition was -10.8% in assay [1] and -5.69% in assay [2]. Further, in assay [3], the viability increase was 0.21%. In addition, the values for the viability in assay [4] and in assay [5] were 97% and 107%, respectively. Further, the inhibition in assay [6] was 1.27%. Besides, the RAM network inhibition in assay [7] was -0.57%.
As for `COc1ccc(-n2c(Cn3c(=O)sc4ccccc43)nnc2SCC(N)=O)cc1`, the growth inhibition is -10.9% in assay [1] and -0.695% in assay [2]. Moreover, the viability increase in assay [3] was 0.09%. Besides, the viability in assay [4] and in assay [5] was 101% throughout. For the same molecule, the inhibition in assay [6] was 1.29%. In addition, the RAM network inhibition in assay [7] is 0.06%.
On to `COc1ccc(NC(=O)C2CCN(C(=O)c3ccccc3)CC2)c(OC)c1`, for which the growth inhibition in assay [1] was 9.86%; in assay [2], -0.9%. Also, the viability increase in assay [3] is -2.96%. In addition, the viability in assay [4] was 95.8%; in assay [5], 94.8%. For the same molecule, in assay [6], the inhibition is 2.57%. Moreover, the RAM network inhibition in assay [7] is 3.44%.
As to `Cc1cc(C)n2nc(SCC#N)nc2n1`, the growth inhibition in assay [1] is -7.25%; in assay [2] it was -4.04%. Besides, the viability increase in assay [3] is -2.41%. The viability in assay [4] and in assay [5] was 95.4% throughout. In assay [6], the inhibition is 0.2%. Further, the RAM network inhibition in assay [7] is 4.36%.
`O=C(CCCC(=O)Nc1cccnc1)Nc1cccnc1`: the growth inhibition was -6.39% in assay [1] and 3.58% in assay [2]. For the same molecule, the viability increase in assay [3] was -0.66%. Besides, the viability in assay [4] was 103%; in assay [5], 99.2%. Moreover, the inhibition in assay [6] is 0.385%. The RAM network inhibition in assay [7] is 6.65%.
Consider `CC(=O)Nc1nnc(SCC(=O)NC(C)(C)C)s1`, for which the values for the growth inhibition in assay [1] and in assay [2] were -6.89% and 1.67%, respectively. Besides, the viability increase in assay [3] was -0.33%. The values for the viability in assay [4] and in assay [5] were 94.8% and 98.8%, respectively. For the same molecule, the inhibition in assay [6] is 1.88%. For the same molecule, in assay [7], the RAM network inhibition is 0.36%.
Turning to `C=CCc1ccccc1OCC(O)CN1CCN(c2ccccc2OC)CC1` (stereo unspecified), the results for the growth inhibition in assay [1] and in assay [2] were -21.5% and -25%, respectively. Besides, the viability increase in assay [3] was -4.59%. The results for the viability in assay [4] and in assay [5] were 56.3% and 63.5%, respectively. Moreover, the inhibition in assay [6] was 1.39%. In addition, in assay [7], the RAM network inhibition was 4.75%.
As to `COc1ccc(-c2nc(-c3ccc(NC(=O)c4ccncc4)cc3)no2)cc1OC`, the growth inhibition in assay [1] was -3.46%; in assay [2] it was 9.41%. Besides, in assay [3], the viability increase was 0.06%. Also, the viability in assay [4] is 42.6%; in assay [5], 50.8%. Further, the inhibition in assay [6] is 2.85%. For the same molecule, the RAM network inhibition in assay [7] was 2.92%.
As to `CCCCN(C)C(=O)c1c[nH]c2ccc(S(=O)(=O)N3CCOCC3)cc2c1=O`, the growth inhibition in assay [1] is -5.67%; in assay [2], -15.5%. Further, the viability increase in assay [3] was 0.64%. Further, the viability is 109% in assay [4] and 98.8% in assay [5]. Further, in assay [6], the inhibition was 2.05%. Besides, the RAM network inhibition in assay [7] is 5.01%.
With `CCOCCCNC(=O)CCCn1nc(C)n2c(cc3sccc32)c1=O`, the growth inhibition in assay [1] was -4.89%; in assay [2], 5.71%. For the same molecule, in assay [3], the viability increase is 0.66%. The viability was 108% in assay [4] and 98% in assay [5]. Moreover, in assay [6], the inhibition was 0.895%. In addition, in assay [7], the RAM network inhibition is 4.4%.
With `CCOC(=O)N1CCN(C(c2ccc(C(C)C)cc2)c2sc3nc(C)nn3c2O)CC1` (stereo unspecified), the growth inhibition in assay [1] is -1.48%; in assay [2], -10.5%. The viability increase in assay [3] was 2.48%. Also, the viability in assay [4] is 102%; in assay [5] it was 91%. For the same molecule, the inhibition in assay [6] is 0.2%. Also, in assay [7], the RAM network inhibition was 0.93%.
With `O=C(CSC1=NS(=O)(=O)c2ccccc21)Nc1ccccc1`, the growth inhibition is 56.7% (active) in assay [1] and 96.9% (active) in assay [2]. Further, the viability increase in assay [3] was -2.73%. In addition, the viability in assay [4] was 94.3%; in assay [5], 104%. In addition, the inhibition in assay [6] is -0.07%. Further, in assay [7], the RAM network inhibition is -0.47%.
For `CCCn1c(NCc2ccc(N(C)C)cc2)nc2ccccc21`, the growth inhibition is -11.6% in assay [1] and -8.42% in assay [2]. Further, the viability increase in assay [3] was -1.82%. Also, the viability in assay [4] was 70.8%; in assay [5], 70.9%. In assay [6], the inhibition is 0.405%. The RAM network inhibition in assay [7] is 5.4%.
Regarding `Cc1ccc(Cl)cc1N1CCN(C(=O)CCC(=O)O)CC1`, the growth inhibition in assay [1] was -10.9%; in assay [2], -29.2%. Also, the viability increase in assay [3] was -1.08%. In addition, the viability was 95.6% in assay [4] and 91.3% in assay [5]. The inhibition in assay [6] is 1.51%. Also, the RAM network inhibition in assay [7] is 2.18%.
With `COc1ccc(Br)cc1S(=O)(=O)N1CCN=C1C`, the growth inhibition in assay [1] was -0.525%; in assay [2] it was -18.3%. In addition, the viability increase in assay [3] is -1.79%. Moreover, the viability was 91.1% in assay [4] and 83.4% in assay [5]. Further, the inhibition in assay [6] was 0.79%. Further, the RAM network inhibition in assay [7] is -0.12%.
For `CCC(Sc1nc(=O)cc(N)n1CCc1ccccc1)C(=O)Nc1cc(C)on1` (stereo unspecified), the figures for the growth inhibition in assay [1] and in assay [2] were -3.68% and -7.75%, respectively. The viability increase in assay [3] was -1.78%. The viability in assay [4] is 104%; in assay [5], 95.7%. Further, the inhibition in assay [6] is 1.33%. Also, the RAM network inhibition in assay [7] was 6.71%.
Take `CCCCn1c2nc3ccccc3nc2c2c(=N)oc(C)nc21`: the figures for the growth inhibition in assay [1] and in assay [2] were -7.3% and -6.79%, respectively. Moreover, the viability increase in assay [3] is -4.49%. Moreover, the viability is 96.6% in assay [4] and 85.1% in assay [5]. For the same molecule, the inhibition in assay [6] is 0.265%. Moreover, in assay [7], the RAM network inhibition is 0.62%.

The record behind these values is PubChem BioAssay.
